# Where “and” joins values, the source holds several entries; their conditions need not be identical. Equal entries are not always repeated.
# Key:
# U2OS = assay: Multiplex assay against U2OS; assay type: toxicity, cell-based; conditions: human
# Outline: (§1)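 Cells were classed with CellPathfinder machine-learning gating, first as Hoechst high-intensity objects or normal cells, then (normal cells) as healthy, pyknosed or fragmented nuclei, and finally (pyknosed cells) as mitotic or apoptotic. Staining of live cells at seeding used Hoechst33342, BioTracker Green Microtubule Cytoskeleton Dye, MitoTracker Red and Annexin V Alexa Fluor 680, with imaging on a CQ1 microscope at 37°C and 5% CO2 after compound addition. Tubulin, mitochondrial-mass and membrane-permeability phenotypes are per cents of healthy-nucleus cells.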
# HEK-293T = assay: Multiplex assay against HEK293T; assay type: toxicity, cell-based; conditions: human; outline: as §1
# [1] = 12 h, 1 µM, compound concentration 1 uM
# [2] = 12 h, 10 µM, compound concentration 10 uM
# [3] = 24 h, 1 µM, compound concentration 1 uM
# [4] = 24 h, 10 µM, compound concentration 10 uM
# [5] = 48 h, 1 µM, compound concentration 1 uM
# [6] = 48 h, 10 µM, compound concentration 10 uM
structure (smiles),measurement,setting,value
O=C(O)Cc1ccccc1Nc1c(Cl)cccc1Cl [DICLOFENAC],Population Apoptotic (%),U2OS; [1],90% and 84%
same,Population Fragmented Nuclei (%),U2OS; [1],15% and 13%
same,Population Healthy Nuclei (%),U2OS; [1],78% and 76%
same,Population Hoechst High Intensity Objects (%),U2OS; [1],5% and 0%
same,Population Membrane Permeable-Phenotype (%),U2OS; [1],4% and 5%
same,Population Mitochondria Different-Phenotype (%),U2OS; [1],4% and 2%
same,Population Mitotic Cells (%),U2OS; [1],10% and 15%
same,Population Normal (%),U2OS; [1],94% and 99%
same,Population Pyknosed Nuclei (%),U2OS; [1],6% and 10%
same,Population Tubulin-Different-Phenotype (%),U2OS; [1],4% and 2%
same,Total Cell Count,U2OS; [1],164
same,Population Apoptotic (%),U2OS; [2],75% and 72%
same,Population Fragmented Nuclei (%),U2OS; [2],20% and 14%
same,Population Healthy Nuclei (%),U2OS; [2],68% and 76%
same,Population Hoechst High Intensity Objects (%),U2OS; [2],2% and 3%
same,Population Membrane Permeable-Phenotype (%),U2OS; [2],8%
same,Population Mitochondria Different-Phenotype (%),U2OS; [2],4% and 3%
same,Population Mitotic Cells (%),U2OS; [2],25% and 27%
same,Population Normal (%),U2OS; [2],97% and 96%
same,Population Pyknosed Nuclei (%),U2OS; [2],11% and 9%
same,Population Tubulin-Different-Phenotype (%),U2OS; [2],4% and 8%
same,Total Cell Count,U2OS; [2],258
same,Population Apoptotic (%),U2OS; [3],92% and 87%
same,Population Fragmented Nuclei (%),U2OS; [3],15% and 19%
same,Population Healthy Nuclei (%),U2OS; [3],76% and 70%
same,Population Hoechst High Intensity Objects (%),U2OS; [3],4% and 3%
same,Population Membrane Permeable-Phenotype (%),U2OS; [3],2% and 5%
same,Population Mitochondria Different-Phenotype (%),U2OS; [3],2%
same,Population Mitotic Cells (%),U2OS; [3],7% and 12%
same,Population Normal (%),U2OS; [3],95% and 96%
same,Population Pyknosed Nuclei (%),U2OS; [3],7% and 10%
same,Population Tubulin-Different-Phenotype (%),U2OS; [3],2%
same,Total Cell Count,U2OS; [3],191 and 165
same,Population Apoptotic (%),U2OS; [4],72% and 81%
same,Population Fragmented Nuclei (%),U2OS; [4],17% and 15%
same,Population Healthy Nuclei (%),U2OS; [4],72% and 77%
same,Population Hoechst High Intensity Objects (%),U2OS; [4],0% and 1%
same,Population Membrane Permeable-Phenotype (%),U2OS; [4],3% and 5%
same,Population Mitochondria Different-Phenotype (%),U2OS; [4],1% and 2%
same,Population Mitotic Cells (%),U2OS; [4],27% and 18%
same,Population Normal (%),U2OS; [4],99% and 98%
same,Population Pyknosed Nuclei (%),U2OS; [4],10% and 7%
same,Population Tubulin-Different-Phenotype (%),U2OS; [4],2% and 4%
same,Total Cell Count,U2OS; [4],311 and 153
same,Population Apoptotic (%),U2OS; [5],100% and 83%
same,Population Fragmented Nuclei (%),U2OS; [5],17% and 15%
same,Population Healthy Nuclei (%),U2OS; [5],71% and 70%
same,Population Hoechst High Intensity Objects (%),U2OS; [5],4% and 3%
same,Population Membrane Permeable-Phenotype (%),U2OS; [5],4%
same,Population Mitochondria Different-Phenotype (%),U2OS; [5],2% and 4%
same,Population Mitotic Cells (%),U2OS; [5],0% and 16%
same,Population Normal (%),U2OS; [5],95% and 96%
same,Population Pyknosed Nuclei (%),U2OS; [5],10% and 14%
same,Population Tubulin-Different-Phenotype (%),U2OS; [5],2% and 4%
same,Total Cell Count,U2OS; [5],271 and 216
same,Population Apoptotic (%),U2OS; [6],86% and 100%
same,Population Fragmented Nuclei (%),U2OS; [6],16% and 12%
same,Population Healthy Nuclei (%),U2OS; [6],73% and 75%
same,Population Hoechst High Intensity Objects (%),U2OS; [6],2% and 1%
same,Population Membrane Permeable-Phenotype (%),U2OS; [6],6%
same,Population Mitochondria Different-Phenotype (%),U2OS; [6],1%
same,Population Mitotic Cells (%),U2OS; [6],13% and 0%
same,Population Normal (%),U2OS; [6],97% and 98%
same,Population Pyknosed Nuclei (%),U2OS; [6],10% and 11%
same,Population Tubulin-Different-Phenotype (%),U2OS; [6],2% and 6%
same,Total Cell Count,U2OS; [6],436 and 220
same,Population Apoptotic (%),HEK-293T; [1],36% and 52%
same,Population Fragmented Nuclei (%),HEK-293T; [1],7%
same,Population Healthy Nuclei (%),HEK-293T; [1],77% and 79%
same,Population Hoechst High Intensity Objects (%),HEK-293T; [1],5% and 10%
same,Population Membrane Permeable-Phenotype (%),HEK-293T; [1],0%
same,Population Mitochondria Different-Phenotype (%),HEK-293T; [1],53% and 61%
same,Population Mitotic Cells (%),HEK-293T; [1],63% and 47%
same,Population Normal (%),HEK-293T; [1],94% and 89%
same,Population Pyknosed Nuclei (%),HEK-293T; [1],14% and 13%
same,Population Tubulin-Different-Phenotype (%),HEK-293T; [1],32% and 23%
same,Total Cell Count,HEK-293T; [1],376 and 324
same,Population Apoptotic (%),HEK-293T; [2],30% and 57%
same,Population Fragmented Nuclei (%),HEK-293T; [2],7%
same,Population Healthy Nuclei (%),HEK-293T; [2],77% and 75%
same,Population Hoechst High Intensity Objects (%),HEK-293T; [2],6% and 14%
same,Population Membrane Permeable-Phenotype (%),HEK-293T; [2],0%
same,Population Mitochondria Different-Phenotype (%),HEK-293T; [2],45% and 68%
same,Population Mitotic Cells (%),HEK-293T; [2],69% and 42%
same,Population Normal (%),HEK-293T; [2],93% and 85%
same,Population Pyknosed Nuclei (%),HEK-293T; [2],14% and 17%
same,Population Tubulin-Different-Phenotype (%),HEK-293T; [2],35%
same,Total Cell Count,HEK-293T; [2],480 and 370
same,Population Apoptotic (%),HEK-293T; [3],30% and 45%
same,Population Fragmented Nuclei (%),HEK-293T; [3],7% and 6%
same,Population Healthy Nuclei (%),HEK-293T; [3],76% and 78%
same,Population Hoechst High Intensity Objects (%),HEK-293T; [3],3% and 10%
same,Population Membrane Permeable-Phenotype (%),HEK-293T; [3],0%
same,Population Mitochondria Different-Phenotype (%),HEK-293T; [3],44% and 37%
same,Population Mitotic Cells (%),HEK-293T; [3],69% and 54%
same,Population Normal (%),HEK-293T; [3],96% and 89%

# From ChEMBL document CHEMBL5724801, “EUbOPEN Chemogenomics Library - Multiplex” (2024)
